Tests used:
Mus musculus [1] = assay: BDF1 male mice were administered with 129 mg/kg intraperitoneally and percent change in iron levels was determined in Spleen; type: functional; details: route intraperitoneal
Summary of the method: (§1)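 Male BDF1 mice made iron-overloaded by transfusion of washed, heat-treated (50 °C, 30 min) canine red cells. Dosing began 2 days after the last transfusion, once daily for 7 days, in distilled water or 2% Polysorbate 80 suspension. Daily group urine was collected. Pooled feces were digested in 1 N HCl (90 °C, 30 min). Liver and spleen were homogenized in saline. Iron was measured by atomic absorption and expressed as % change vs transfused controls.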

Mus musculus [2] = assay: BDF1 male mice were administered with 129 mg/kg intraperitoneally and percent change in iron levels was determined in Feces; type: functional; details: route intraperitoneal; summary of the method: as §1
Mus musculus [3] = assay: BDF1 male mice were administered with 129 mg/kg intraperitoneally and percent change in iron levels was determined in Liver; type: functional; details: route intraperitoneal; summary of the method: as §1
Mus musculus [4] = assay: BDF1 male mice were administered with 129 mg/kg intraperitoneally and percent change in iron levels was determined in Urine; type: functional; details: route intraperitoneal; summary of the method: as §1
Mus musculus [5] = assay: BDF1 male mice were administered with 129 mg/kg intraperitoneally and number of survivors was determined out 10 tested; type: functional; details: route intraperitoneal
Summary of the method: (§2)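 Male BDF1 mice were iron-loaded by transfusion of canine red cells. The cells were heparinised, washed twice in isotonic saline and heated at 50 °C for 30 min. Dosing started two days after the last transfusion, once daily for 7 consecutive days. Compounds were given in distilled water or as a fine aqueous suspension with Polysorbate 80 (2% final). Toxic signs were recorded daily and survivors counted per group.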

Mus musculus [6] = assay: BDF1 male mice were administered with 75 mg/kg orally and percent change in iron levels was determined in Liver; type: functional; details: route oral
Summary of the method: (§3)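 Hypertransfused male BDF1 mice (canine red cells, washed and heated at 50 °C for 30 min) were dosed orally for 7 days with compound in distilled water or a fine suspension with Polysorbate 80 (2% final). Daily group urine and pooled feces (1 N HCl digest, 90 °C, 30 min, triplicate) were collected, and liver and spleen were homogenized. Iron was measured by atomic absorption and reported as % change vs transfused control.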

Mus musculus [7] = assay: BDF1 male mice were administered with 150 mg/kg orally and percent change in iron levels was determined in Feces; type: functional; details: route oral; summary of the method: as §1
Mus musculus [8] = assay: BDF1 male mice were administered with 600 mg/kg orally and percent change in iron levels was determined in Liver; type: functional; details: route oral; summary of the method: as §3
Mus musculus [9] = assay: BDF1 male mice were administered with 75 mg/kg orally and percent change in iron levels was determined in Spleen; type: functional; details: route oral; summary of the method: as §3
Mus musculus [10] = assay: BDF1 male mice were administered with 400 mg/kg orally and percent change in iron levels was determined in Feces; type: functional; details: route oral; summary of the method: as §3
Mus musculus [11] = assay: BDF1 male mice were administered with 600 mg/kg orally and percent change in iron levels was determined in Feces; type: functional; details: route oral; summary of the method: as §3
Mus musculus [12] = assay: BDF1 male mice were administered with 150 mg/kg orally and percent change in iron levels was determined in Spleen; type: functional; details: route oral; summary of the method: as §1
Mus musculus [13] = assay: BDF1 male mice were administered with 600 mg/kg orally and percent change in iron levels was determined in Spleen; type: functional; details: route oral; summary of the method: as §3
Mus musculus [14] = assay: BDF1 male mice were administered with 600 mg/kg orally and percent change in iron levels was determined in Urine; type: functional; details: route oral; summary of the method: as §3
Mus musculus [15] = assay: BDF1 male mice were administered with 300 mg/kg orally and percent change in iron levels was determined in Liver; type: functional; details: route oral; summary of the method: as §3
[16] = First order rate constant was determined Spectrophotometrically at pH 7.5
Mus musculus [17] = assay: BDF1 male mice were administered with 75 mg/kg orally and percent change in iron levels was determined in Urine; type: functional; details: route oral; summary of the method: as §3
Mus musculus [18] = assay: BDF1 male mice were administered with 400 mg/kg orally and percent change in iron levels was determined in Liver; type: functional; details: route oral; summary of the method: as §3
Mus musculus [19] = assay: BDF1 male mice were administered with 300 mg/kg orally and percent change in iron levels was determined in Spleen; type: functional; details: route oral; summary of the method: as §3
Mus musculus [20] = assay: BDF1 male mice were administered with the compound and number of survivors was determined at a dose 300 mg/kg peroral out of 6 tested; type: functional; details: route oral; summary of the method: as §2
Mus musculus [21] = assay: BDF1 male mice were administered with 300 mg/kg orally and percent change in iron levels was determined in Feces; type: functional; details: route oral; summary of the method: as §3
Mus musculus [22] = assay: BDF1 male mice were administered with the compound and number of survivors was determined at a dose 600 mg/kg peroral out of 6 tested; type: functional; details: route oral; summary of the method: as §2
Mus musculus [23] = assay: BDF1 male mice were administered with 400 mg/kg orally and percent change in iron levels was determined in Urine; type: functional; details: route oral; summary of the method: as §3
Mus musculus [24] = assay: BDF1 male mice were administered with the compound and number of survivors was determined at a dose 400 mg/kg peroral out of 10 tested; type: functional; details: route oral; summary of the method: as §2
Mus musculus [25] = assay: BDF1 male mice were administered with the compound and number of survivors was determined at a dose 75 mg/kg peroral out of 6 tested; type: functional; details: route oral; summary of the method: as §2
Mus musculus [26] = assay: BDF1 male mice were administered with 400 mg/kg orally and percent change in iron levels was determined in Spleen; type: functional; details: route oral; summary of the method: as §3
Mus musculus [27] = assay: BDF1 male mice were administered with 75 mg/kg orally and percent change in iron levels was determined in Feces; type: functional; details: route oral; summary of the method: as §3
Mus musculus [28] = assay: BDF1 male mice were administered with 150 mg/kg orally and percent change in iron levels was determined in Liver; type: functional; details: route oral; summary of the method: as §1
Mus musculus [29] = assay: BDF1 male mice were administered with 150 mg/kg orally and percent change in iron levels was determined in Urine; type: functional; details: route oral; summary of the method: as §1
[30] = Half life was determined at pH 7.5 in the presence of Fe(III) Half life was determined Spectrophotometrically
Mus musculus [31] = assay: BDF1 male mice were administered with the compound and number of survivors was determined at a dose 150 mg/kg peroral out of 6 tested; type: functional; details: route oral; summary of the method: as §2
Mus musculus [32] = assay: BDF1 male mice were administered with 300 mg/kg orally and percent change in iron levels was determined in Urine; type: functional; details: route oral; summary of the method: as §3
Mus musculus [33] = assay: BDF1 male mice were administered with 200 mg/kg peroral and percent change in iron levels was determined in Feces; type: functional; details: route oral; summary of the method: as §1
Mus musculus [34] = assay: BDF1 male mice were administered with 200 mg/kg intraperitoneally and percent change in iron levels was determined in Urine; type: functional; details: route intraperitoneal; summary of the method: as §1
Mus musculus [35] = assay: BDF1 male mice were administered with 200 mg/kg intraperitoneally and number of survivors was determined out of 10 tested; type: functional; details: route intraperitoneal; summary of the method: as §2
Mus musculus [36] = assay: BDF1 male mice were administered with 200 mg/kg peroral and percent change in iron levels was determined in Spleen; type: functional; details: route oral; summary of the method: as §3
Mus musculus [37] = assay: BDF1 male mice were administered with 200 mg/kg intraperitoneally and percent change in iron levels was determined in Spleen; type: functional; details: route intraperitoneal; summary of the method: as §1
Mus musculus [38] = assay: BDF1 male mice were administered with 200 mg/kg peroral and percent change in iron levels was determined in Liver; type: functional; details: route oral; summary of the method: as §1
Mus musculus [39] = assay: BDF1 male mice were administered with 200 mg/kg peroral and percent change in iron levels was determined in Urine; type: functional; details: route oral; summary of the method: as §3
[40] = Half life was determined in the presence of Fe(III) Spectrophotometrically; type: ADME
Summary of the method: (§4)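 Iron(III)-promoted hydrolysis was followed spectrophotometrically in 50% aqueous methanol with Hepes buffer at pH 7.5 and 38 °C. Ester and ferric nitrate were each 1.7 × 10⁻⁴ M. The read-out was the rise in absorbance at 480 nm. Data were fitted by nonlinear least squares for consecutive first-order processes.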

Mus musculus [41] = assay: BDF1 male mice were administered with 200 mg/kg peroral and number of survivors was determined out of 10 tested; type: functional; details: route oral; summary of the method: as §2
[42] = First order rate constant was determined in the presence of Fe(3+) Spectrophotometrically; type: ADME; summary of the method: as §4
[43] = Half life was determined in the presence of Fe(III) Titrimetrically; type: ADME
Summary of the method: (§5)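 Metal and chelator were each 5 × 10⁻⁴ M. Constant pH was held with 0.05 M NaOH. Hydrolysis rate came from base consumption, with first-order kinetics.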

Mus musculus [44] = assay: BDF1 male mice were administered with 200 mg/kg intraperitoneally and percent change in iron levels was determined in liver; type: functional; details: route intraperitoneal; summary of the method: as §1
[45] = First order rate constant was determined in the presence of Fe(3+) Titrimetrically; type: ADME; summary of the method: as §5
Mus musculus [46] = assay: BDF1 male mice were administered with 200 mg/kg intraperitoneally and percent change in iron levels was determined in Feces; type: functional; details: route intraperitoneal; summary of the method: as §1

O=C([O-])CN(CCN(CC(=O)[O-])c1ccccc1O)c1ccccc1O.[Li+].[Li+]
Iron change (Mus musculus [1]): -7%
Iron change (Mus musculus [2]): -38%
Iron change (Mus musculus [3]): -49%
Iron change (Mus musculus [4]): 28%
No. of survivors (Mus musculus [5]): 9

CC(C)OC(=O)CN(CCN(CC(=O)OC(C)C)Cc1ccccc1O)Cc1ccccc1O
Iron change (Mus musculus [6]): -34%
Iron change (Mus musculus [7]): 23%
Iron change (Mus musculus [8]): -56%
Iron change (Mus musculus [9]): -10%
Iron change (Mus musculus [10]): -5%
Iron change (Mus musculus [11]): 5%
Iron change (Mus musculus [12]): 2%
Iron change (Mus musculus [13]): -27%
Iron change (Mus musculus [14]): 141%
Iron change (Mus musculus [15]): -45%
10E2 k1 [16]: 0.542 min⁻¹
Iron change (Mus musculus [17]): -10%
Iron change (Mus musculus [18]): -45%
Iron change (Mus musculus [19]): -7%
No. of survivors (Mus musculus [20]): 6
Iron change (Mus musculus [21]): -1%
No. of survivors (Mus musculus [22]): 6
Iron change (Mus musculus [23]): 233%
No. of survivors (Mus musculus [24]): 10
No. of survivors (Mus musculus [25]): 6
Iron change (Mus musculus [26]): -13%
Iron change (Mus musculus [27]): 1%
Iron change (Mus musculus [28]): -32%
Iron change (Mus musculus [29]): 33%
half-life [30]: 2.15 h
No. of survivors (Mus musculus [31]): 6
Iron change (Mus musculus [32]): 76%

O=C1CN(CCN2CC(=O)Oc3ccccc32)c2ccccc2O1
Iron change (Mus musculus [33]): -2%
Iron change (Mus musculus [34]): 157%
No. of survivors (Mus musculus [35]): 8
Iron change (Mus musculus [36]): -30%
Iron change (Mus musculus [37]): -17%
Iron change (Mus musculus [38]): -56%
Iron change (Mus musculus [39]): 93%
half-life [40]: 1.97 h
No. of survivors (Mus musculus [41]): 10
10E2 k1 [42]: 0.587 min⁻¹
half-life [43]: 1.19 h
Iron change (Mus musculus [44]): -68%
10E2 k1 [45]: 0.97 min⁻¹
Iron change (Mus musculus [46]): -65%

Source: ChEMBL document CHEMBL1123309, “Esters and lactones of phenolic amino carboxylic acids: prodrugs for iron chelation” (J Med Chem, 1986)
